Source: PubChem (several laboratories)
This is a sample that favours compounds with a hit; in the whole collection about 4.9% have one here.
NPY-Y1 antag: antagonists of human neuropeptide Y receptor Y1; P25929; HEK293-CNG Y1 cells, membrane potential fluorescence; NPY at EC95, then isoproterenol; inhibition, % at 3.6 µM; hit rate 1% among 200,000;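 active = inhibition above the campaign mean inhibition of all tested compounds plus 3 SD, cut at about 20% in these data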
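Material: HEK293 Y1/CNG channel cell line; also added: NPY (25 nM), isoproterenol (1 µM), Ro 20-1724 (25 µM); doses: one concentration, 3.6 µM, in 0.4% DMSO; schedule: compound incubation 1 h at room temperature, readout 45 min post-stimulation; technique: membrane potential fluorescence; measure: fluorescence ratio normalized to % inhibition between controls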
RAM inhibit: blocks the yeast RAM network. S. cerevisiae dse1pr::URA3 reporter, 5-FOA growth OD615, 2 d; analog-sensitive cbk1-as2 kinase mutant strain. inhibition, % at 50 µM. hit rate 1.8% among 190,000;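 active = inhibition above a set limit, 3 SD over mean compound inhibition, cut at about 8.4% in these data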;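 note: inhibition rescues growth on 5-FOA so higher OD means more RAM inhibition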
WT yeast gro inh: growth inhibition of WT yeast, mitochondrial fusion screen; mitochondrial fusion phenotypic screen, WT strain; inhibition, % at 10 µM; hit rate 2.1% among 190,000; AID 1362; in the data active = inhibition above about 58%; tested in S. cerevisiae
NPY-Y1 PAM-ag: potentiators or agonists of human neuropeptide Y receptor Y1; P25929; NPY-Y1 expressing cells, potentiator/agonist activation; activation, % at 3.6 µM; hit rate 0.37% among 220,000; AID 1304; in the data active = activation above about 33%, passing the limit was not always enough;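 note: cells stimulated with NPY at EC10 then isoproterenol at EC100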
NPY2 pot ag: human NPY-Y2 potentiation or agonism, primary screen; cells expressing NPY-Y2, potentiator/agonist read-out; activation, % at 3.6 µM; hit rate 0.45% among 220,000; AID 1359; in the data active = activation above about 27%;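 note: cells stimulated with NPY near EC25 plus isoproterenol at EC100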
Target sequence (P49146 whole entry, looked up): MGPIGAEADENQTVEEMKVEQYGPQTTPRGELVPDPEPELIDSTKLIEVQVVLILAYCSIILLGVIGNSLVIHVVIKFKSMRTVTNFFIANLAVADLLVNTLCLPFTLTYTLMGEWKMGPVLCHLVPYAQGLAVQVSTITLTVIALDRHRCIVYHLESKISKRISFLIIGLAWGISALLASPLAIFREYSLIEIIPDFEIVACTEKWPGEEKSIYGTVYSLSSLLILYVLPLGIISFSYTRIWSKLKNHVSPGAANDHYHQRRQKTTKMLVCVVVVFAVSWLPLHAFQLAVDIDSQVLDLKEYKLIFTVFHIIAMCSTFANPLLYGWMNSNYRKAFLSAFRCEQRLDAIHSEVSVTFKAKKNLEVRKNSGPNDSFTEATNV
NPY-Y2 antag: NPY-Y2 (human) receptor antagonism; inhibition, % at 2.7 µM; NPY-Y2 expressing cells, antagonist mode; hit rate 0.99% among 140,000; in the data active = inhibition above about 17%
Each line names hits and unclear results; the compound was inactive in the other large screens.

Cc1ccc(OCCOC(=O)c2sc(=S)n(C)c2C)cc1	none (no result: NPY-Y2 antag)
Cc1ccc(/C=C/C(=O)O)cc1S(=O)(=O)Nc1ccc2c(c1)OCO2	RAM inhibit 8.8 (no result: NPY-Y2 antag)
CCCCNC(=S)N/N=C/c1cc(C)ccc1C	WT yeast gro inh 66
CS(=O)(=O)c1nsc2nc(=O)c(/C=C3\C=Nc4ccccc43)c(N)n12	RAM inhibit 9.9 (no result: NPY-Y2 antag)
CCOC(=O)c1cc2ccc3ccccc3c2s1	WT yeast gro inh 60
COc1ccc(/C=N/Nc2cc(N3CCCC3)nc(N3CCCC3)n2)cc1	WT yeast gro inh 75.1 (no result: NPY-Y2 antag)
CC/C(C)=C1\SC(N2CCN(C(C)=O)CC2)=NC1=O	none
CC1CCN(c2nc(-c3ccccc3)cc(C(F)(F)F)n2)CC1	none
COc1ccc(CN2CCC(CO)(CCOc3ccccc3)CC2)cc1C	none (no result: NPY-Y2 antag)
O=C(Cn1cnc2cc([N+](=O)[O-])ccc2c1=O)Nc1ccc2c(c1)OCO2	none (no result: NPY-Y2 antag)
CCCCCCCCOC(=O)c1c(CSC(=N)N)n(C)c2cc(Br)c(OC(C)=O)cc12	none (no result: NPY-Y1 antag, RAM inhibit, WT yeast gro inh, NPY-Y2 antag)
O=C(CC1S/C(=N/N=C/c2cccs2)NC1=O)Nc1ccccc1F (configuration not stated)	none (no result: NPY-Y2 antag)
CCN(CC)c1ccc(S(=O)(=O)N2CCOCC2)cc1NS(C)(=O)=O	none (no result: NPY-Y2 antag)
CC(C)(C)C(=O)NC(=S)NNC(=O)c1ccc(-c2ccccc2)cc1	WT yeast gro inh 67 (no result: NPY-Y2 antag)
Cc1ccc(C(=O)OCn2nnc3ccccc3c2=O)cc1[N+](=O)[O-]	none (no result: NPY-Y2 antag)
O=C(CCCc1nc2ccccc2s1)N1CCN(c2ccccc2)CC1	none
O=C(CN(Cc1ccccc1)S(=O)(=O)c1cccc(C(F)(F)F)c1)NC1CCCCC1	RAM inhibit 8.8
COc1ccccc1N1CCN(C(c2ccc(F)cc2)c2nnnn2C(C)C)CC1 (configuration not stated)	NPY-Y1 antag 24, NPY-Y2 antag 18
Cc1ccc(C)c(NC(=S)Nc2ncccc2C)c1	WT yeast gro inh 68 (no result: NPY-Y2 antag)
COc1ccc(OCCC(=O)N2CCCCC2)cc1	WT yeast gro inh 88
Cc1c(Cl)cccc1NC(=S)N1CCN(Cc2ccc3c(c2)OCO3)CC1	NPY-Y1 PAM-ag 53.2, NPY2 pot ag 33.4
CCn1c(=O)c2cc(C(=O)NCc3cccs3)sc2c2ccccc21	RAM inhibit 9.9 (no result: NPY-Y2 antag)
O=C(NC12CC3CC(CC(C3)C1)C2)c1ccc(-c2ccc(Cl)cc2)o1	none
CSc1nc(-c2ccccc2F)c(C#N)c(=O)n1C	RAM inhibit 8.6 (no result: NPY-Y2 antag)
Cc1nn(C(=O)C2CC2)c(C)c1Sc1ccc(Cl)cc1	WT yeast gro inh 79.5
Cn1c(=O)n(Cc2ccccc2Br)c2ccccc21	none (no result: NPY-Y2 antag)
OCCCc1nc2n(n1)C(c1cccs1)C=C(c1ccc(Br)cc1)N2 (configuration not stated)	WT yeast gro inh 61
CCC1CCCCN1C(=O)COc1ccccc1NC(C)=O (configuration not stated)	none (no result: NPY-Y2 antag)
CC(C)CC(COCc1ccc([N+](=O)[O-])cc1)N1CCN(C(=O)c2ccc(C(F)(F)F)cc2)CCC1=O (configuration not stated)	none
Oc1ccc2ccccc2c1N=Nc1ccccn1	none
Cc1cc2ccccn2c1C(=O)c1ccc(Cl)cc1	none
O=C(OCC(=O)c1ccccc1Br)c1ccncc1	none (no result: NPY-Y2 antag)
Cc1cc(OCCCn2ccnc2)cc(C)c1Cl	WT yeast gro inh 66
N#CC(C#N)=C1C=CC=CN1/C(=C\c1ccccc1Cl)C(=O)c1ccccc1	WT yeast gro inh 67.5
CCn1nc(C(=O)OC2CCOC2=O)c2ccccc2c1=O (configuration not stated)	none
CCOC(=O)c1ccc(N(C(=O)c2cnccn2)C(C(=O)NC2CCCCC2)c2cn(C)nc2C)cc1 (configuration not stated)	none
COc1ccc(NC(=O)COC(=O)C2CCC(C(C)(C)C)CC2)c([N+](=O)[O-])c1 (configuration not stated)	RAM inhibit 11
COc1ccc(NC(=O)C2CCC(CNS(=O)(=O)c3cccs3)CC2)cc1OC (configuration not stated)	none (no result: NPY-Y2 antag)
COCCCNC(=S)Nc1ccccc1[N+](=O)[O-]	none (no result: NPY-Y2 antag)
CN(Cc1ccccc1)C(=O)CCC(=O)N(C)Cc1ccccc1	none
CCn1c(SCC(=O)Nc2nc3ccc(C)cc3s2)nc2c(c1=O)SC(C)C2 (configuration not stated)	RAM inhibit 10.3
CN1CCN(C(=S)c2cn(Cc3ccccc3)c3ccccc23)CC1	none (no result: NPY-Y2 antag)
Nc1ccc(C(=O)c2cccs2)cc1	none
